Experimental data from different studies.
Lines come from different studies, so protocols differ.
Target: Casein kinase I isoform gamma-3 (CSNK1G3, Homo sapiens, UniProt Q9Y6M4)

effect on	action	technique	tested at	quantity	value	Compound
enzyme activity	inhibitor	–	1 µM	inhibition	0%	C=CC(=O)N1CCC([C@@H]2CCNc3c(C(N)=O)c(-c4ccc(Oc5ccccc5)cc4)nn32)CC1
enzyme activity	inhibitor	–	0.1 µM	inhibition	-4.11%	Cc1cc(O)c(-c2ccc([C@@H](C)CN(C)C)cc2)c2c1[nH]c(=O)c1sccc12
binding	–	–	1 µM	remaining binding	100%	Cc1ccc(NC(=O)c2ccnc(C(F)(F)F)c2)cc1-c1cc(OCCO)nc(N2CCOCC2)c1
cell-free assay	–	–	0.1 µM	remaining signal	100%	C1=C/COCc2cc(ccc2OCCN2CCCC2)Nc2nccc(n2)-c2cccc(c2)COC/1
thermal stability	–	DSF	30 µM	ΔTm	3.3 °C	N#Cc1ccc2nc(Nc3ccc(N4CCOCC4)c(Cl)c3)[nH]c2c1
enzyme activity	inhibitor	–	1 µM	inhibition	0%	CO[C@@H]1[C@H](N(C)C(=O)c2ccccc2)C[C@H]2O[C@]1(C)n1c3ccccc3c3c4c(c5c6ccccc6n2c5c31)C(=O)NC4
binding	–	competition with immobilised ligand	0.5 µM	remaining binding	85%	CCCCC(=O)Nc1ccc(-c2ccc3ncn(CCC)c(=O)c3c2)cn1
binding	–	–	1 µM	remaining binding	100%	COc1ccc2[nH]c3c4[nH]c5ccc(OC)cc5c4c4c(c3c2c1)C(=O)NC4=O
